Experimental data published in PubChem BioAssay AID504349 (Southern Research Specialized Biocontainment Screening …, 2011).
Activity calls are given as the source filed them. The rule behind the calls is not given here.

Test system: not listed separately
Experiment: OD600 growth after T7 infection, EV36 – E. coli EV36 K1, powder samples, selectivity assay for bacterial capsule biogenesis inhibitors, dose response (AID 504349)
Settings: E. coli EV36 K1, T7 phage lysis, OD600 3 h; at 100 µM (top of the series)
How it was run: (§1)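 Probe or stimulus: T7 phage infection; assay system: E. coli EV36 K1:K-12 hybrid cells; input: overnight bacterial culture diluted 1:100 into each well; measure: phage lysis inhibition from OD600; schedule: 1.5 h compound at 37 °C, 3 h after T7; compound dosing: dose series 0.39–100 µM final, 1% DMSO; technique: absorbance at 600 nm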

SMILES | phage lysis inhibition (viability)
C=CCOc1ccc(C2c3c(oc4ccccc4c3=O)C(=O)N2CCCN2CCOCC2)cc1 (stereo not given) | 97.4% (inactive)
O=C(O)c1cc(-c2c[nH]c3ccccc23)nc2cc3ccccc3cc12 | 101% (inactive)
Cc1ccc(C2c3c(oc4cc(C)c(C)cc4c3=O)C(=O)N2CCCN2CCOCC2)cc1 (stereo not given) | 91.7% (inactive)
COc1ccc(OC)c(-c2cc(C(=O)O)c3cc4ccccc4cc3n2)c1 | 99% (inactive)
Cc1cc(C)c2c(=O)c(-c3cc(C(=O)O)c4cc5ccccc5cc4n3)coc2c1 | 107% (inactive)
O=C(O)c1cc(-c2cccc(Cl)c2)nc2cc3ccccc3cc12 | 101% (inactive)

Test system: E. coli EV36 K1, T7 phage lysis, OD600 3 h
Experiment: as above
Settings: not given
How it was run: as §1

SMILES | IC50 [nM]
CC1(C(=O)O)CCC(C(=O)Nc2ccc3ccccc3c2)C1(C)C (stereo not given) | 8500
O=C(ONc1ccc(N=NC(=O)c2ccccc2O)cc1)c1ccccc1 | < 390
O=C(NCc1cc([N+](=O)[O-])ccc1O)c1cccnc1Sc1ccccc1 | 4600
O=C(COc1ccc(Cl)cc1Cl)Nc1ccc(C(=O)Nc2ccccc2C(=O)O)cc1 | 2900
O=C(NCc1cc([N+](=O)[O-])ccc1O)c1cccnc1Sc1ccccc1Cl | 1800
O=C(Nc1ccncc1)c1ccc2ncsc2c1 | < 390
CC1=NN2C(=N)/C(=C\c3ccc(SCc4ccco4)o3)C(=O)N=C2S1 | 1500
CCOc1ccc(-c2cc(NC(=O)c3c(F)cccc3F)c(C(=O)O)s2)cc1 | < 390
COc1ccc2nc(NC(=O)c3ccc(Br)s3)sc2c1 | < 390
